What was measured:
SKOV-3 cells = experiment: Intracellular uptake of RB-BSA by confocal microscopy; type: cell-based; details: BSA ~60 μg/mL, 2 h, 37 °C
Summary of the method: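 SKOV-3 cells in McCoy's 5A with 10% FBS were seeded at 5 × 10⁴ per well and allowed to adhere for 24 h. Lysosomes were labelled with LysoTracker Green DND-26 for 30 min at 37 °C. Rhodamine B-labelled BSA, free or nanocarrier-loaded (final BSA ~60 μg/mL), was added for 2 h. Cells were washed three times with PBS, fixed in 4% paraformaldehyde for 15 min at room temperature, DAPI-stained and imaged by laser scanning confocal microscopy.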

blood glucose = experiment: Hypoglycemic effect of insulin formulations; type: in vivo, BALB/c mice; details: fasted mice, s.c., 2 IU/kg
Summary of the method: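 Healthy BALB/c mice, 6-7 weeks old, were fasted overnight with water only and kept fasted throughout, n=6 per group. They received a subcutaneous injection at an insulin dose of 2 IU/kg, either free insulin or insulin loaded in nanocarriers at a 1/10 insulin:polymer mass ratio. Blood glucose was followed with a glucose meter over 0-6 h. Area above the curve was calculated by the trapezoidal method.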

Row | Substance | cellular uptake of RB-BSA (free or loaded in the nanocarrier) (SKOV-3 cells) | glycemic decrease (blood glucose; 30 min after injection, n=6) [%] | blood glucose recovery, % of basal level (blood glucose; after 2 h) [%] | time of maximal blood glucose drop (nadir) (blood glucose; n=6) [h]
1 | RB-BSA: Rhodamine B (RB)-labeled BSA, model protein | minimal |  |  | 
2 | insulin: insulin (MW: 5807 Da) |  | 32 | 80 | 1

Source: paper PMC6585461 (Biomaterials, 2019)
